ChEMBL document CHEMBL2311290 (J Med Chem, 2013)
Calls of active or inactive are those of the source. No cut-off for these calls is given here.

Tests used:
[1] = biological target: Coagulation factor XI (Homo sapiens) (UniProt P03951); experiment: Inhibition of human FXIa assessed as S-2366 hydrolysis at 250 uM after 10 mins by microplate reader analysis
Procedure, shortened: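 Human FXIa at 0.765 nM final in pH 7.4 Tris buffer (150 mM NaCl, 0.1% PEG8000, 0.02% Tween80). It is preincubated 10 min at 37 °C with the agent or solvent, then 345 µM S-2366 is added. Initial rate of A405 increase gives residual activity relative to no-inhibitor control.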

Plasma [2] = experiment: Ratio of concentration required to double clotting time for compound to enoxaparin in human plasma; format: functional
Blood [3] = experiment: Anticoagulant activity in human whole blood assessed as maximum amplitude at 280 ug/ml by thromboelastography (reference value: 59 mm); format: functional
Procedure, shortened: (§1)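 Thromboelastography in sodium-citrated human whole blood at 37 °C. 340 µL of blood containing 10 µL of the agent (or high-purity water) is added to a cup holding 20 µL of 200 mM CaCl2 stock, oscillating through 4°45′ at 0.1 Hz. Clot force on a central pin is recorded and read out as R, α, MA and G.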

Blood [4] = experiment: Anticoagulant activity in human whole blood assessed as maximum amplitude at 190 ug/ml by thromboelastography (reference value: 59 mm); format: functional; procedure, shortened: as §1
Blood [5] = experiment: Anticoagulant activity in human whole blood assessed as maximum amplitude at 135 ug/ml by thromboelastography (reference value: 59 mm); format: functional; procedure, shortened: as §1
Blood [6] = experiment: Anticoagulant activity in human whole blood assessed as maximum amplitude at 20 ug/ml by thromboelastography (reference value: 59 mm); format: functional; procedure, shortened: as §1
Blood [7] = experiment: Anticoagulant activity in human whole blood assessed as angle alpha at 190 ug/ml by thromboelastography (reference value: 56.4 deg); format: functional; procedure, shortened: as §1
Blood [8] = experiment: Anticoagulant activity in human whole blood assessed as angle alpha at 135 ug/ml by thromboelastography (reference value: 56.4 deg); format: functional; procedure, shortened: as §1
Blood [9] = experiment: Anticoagulant activity in human whole blood assessed as angle alpha at 20 ug/ml by thromboelastography (reference value: 56.4 deg); format: functional; procedure, shortened: as §1
Blood [10] = experiment: Anticoagulant activity in human whole blood assessed as clot formation time at 280 ug/ml by thromboelastography (reference value: 6.0 mins); format: functional; procedure, shortened: as §1
Blood [11] = experiment: Anticoagulant activity in human whole blood assessed as clot formation time at 190 ug/ml by thromboelastography (reference value: 6.0 mins); format: functional; procedure, shortened: as §1
Blood [12] = experiment: Anticoagulant activity in human whole blood assessed as clot formation time at 135 ug/ml by thromboelastography (reference value: 6.0 mins); format: functional; procedure, shortened: as §1
Blood [13] = experiment: Anticoagulant activity in human whole blood assessed as clot formation time at 20 ug/ml by thromboelastography (reference value: 6.0 mins); format: functional; procedure, shortened: as §1
Plasma [14] = experiment: Anticoagulant activity in human plasma assessed as concentration required to double activated partial […] time; format: functional
Procedure, shortened: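 Citrated pooled normal human plasma (90 µL) plus 10 µL of the test agent and 100 µL of prewarmed ellagic acid APTT reagent (0.2% ellagic acid). The mixture is incubated 4 min at 37 °C, then clotting is started with prewarmed 25 mM CaCl2 and read on a fibrometer. Clotting time versus concentration is fitted to a quadratic trend line to get the concentration that doubles it. Water or organic vehicle serves as the blank.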

Plasma [15] = experiment: Anticoagulant activity in human plasma assessed as concentration required to double […] prothrombin time; format: functional
Procedure, shortened: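 Prothrombin time is a one-stage recalcification assay read on a fibrometer. 10 µL of the agent is made up to 100 µL with citrated human plasma and incubated 30 s at 37 °C. Clotting is started with 200 µL of prewarmed thromboplastin-D. A quadratic trend line of clotting time versus concentration gives the concentration that doubles clotting time. Water or organic vehicle serves as the blank.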

[16] = biological target: T1, Serine protease 1 (Bos taurus) (UniProt P00760); experiment: Inhibition of bovine trypsin at 1.8 mg/ml after 60 secs by spectrophotometry
T1 sequence (whole entry): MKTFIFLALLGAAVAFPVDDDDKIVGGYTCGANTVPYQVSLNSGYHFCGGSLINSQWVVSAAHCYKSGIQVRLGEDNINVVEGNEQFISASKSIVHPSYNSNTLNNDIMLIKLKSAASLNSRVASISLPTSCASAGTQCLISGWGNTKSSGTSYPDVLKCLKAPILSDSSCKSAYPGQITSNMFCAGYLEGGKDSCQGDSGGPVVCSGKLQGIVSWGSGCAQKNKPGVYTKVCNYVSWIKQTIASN
Procedure, shortened: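 Chromogenic substrate hydrolysis assay of bovine trypsin (72.5 ng/mL in the well) with 80 µM substrate, with substrate level chosen from its KM. Enzyme stock was in 50 mM Tris-HCl pH 7.4, 150 mM NaCl, 0.1% PEG8000, 0.02% Tween80. Fractional residual activity was read spectrophotometrically across at least six serial inhibitor dilutions to derive IC50.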

[17] = biological target: T2, Coagulation factor XII (Homo sapiens) (UniProt P00748); experiment: (§2) Inhibition of FXIIa (unknown origin) after 60 secs by spectrophotometry
T2 sequence (whole entry): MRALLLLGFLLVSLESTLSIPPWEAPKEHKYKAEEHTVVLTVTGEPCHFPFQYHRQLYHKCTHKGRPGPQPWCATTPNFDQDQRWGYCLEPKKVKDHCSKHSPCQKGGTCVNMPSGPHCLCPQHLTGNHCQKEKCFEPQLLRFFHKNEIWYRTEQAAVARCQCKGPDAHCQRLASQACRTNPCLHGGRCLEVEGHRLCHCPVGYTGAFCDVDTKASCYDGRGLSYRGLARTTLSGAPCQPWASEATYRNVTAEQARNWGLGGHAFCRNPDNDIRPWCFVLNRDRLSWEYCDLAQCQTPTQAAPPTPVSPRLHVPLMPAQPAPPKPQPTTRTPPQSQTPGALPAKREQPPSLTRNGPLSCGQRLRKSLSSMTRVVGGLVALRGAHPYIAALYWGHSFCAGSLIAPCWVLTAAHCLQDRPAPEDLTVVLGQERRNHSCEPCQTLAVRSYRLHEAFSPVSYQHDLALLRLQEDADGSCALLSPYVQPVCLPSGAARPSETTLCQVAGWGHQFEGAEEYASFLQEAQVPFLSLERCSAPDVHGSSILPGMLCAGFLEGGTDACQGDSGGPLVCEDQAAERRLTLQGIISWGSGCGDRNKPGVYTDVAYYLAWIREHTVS
Procedure, shortened: (§3)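 Chromogenic substrate hydrolysis at pH 7.4 with at least six serially diluted concentrations of the agent. Residual activity is read spectrophotometrically and the IC50 is obtained from a dose–response fit. Substrate levels were set from its KM. Final enzyme/substrate: thrombin 6 nM/50 µM Spectrozyme TH; FXa 1.09 nM/125 µM; FXIIa 5 nM/125 µM; FIXa 89 nM/850 µM.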

Coagulation factor XII = biological target: T3, Coagulation factor XII (Homo sapiens, UniProt P00748); experiment: as §2; procedure, shortened: as §3
T3 sequence (P00748 whole entry): T2 sequence (whole entry)

Coagulation factor X = Coagulation factor X (Homo sapiens, UniProt P00742); experiment: Inhibition of human FXa after 60 secs by spectrophotometry
Chain of Coagulation factor X (P00742 41-179 limits assumed): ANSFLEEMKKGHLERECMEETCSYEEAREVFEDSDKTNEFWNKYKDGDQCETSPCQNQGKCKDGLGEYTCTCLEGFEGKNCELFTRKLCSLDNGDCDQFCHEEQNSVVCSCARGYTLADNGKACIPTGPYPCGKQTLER
Chain of Coagulation factor X (P00742 235-488 limits assumed): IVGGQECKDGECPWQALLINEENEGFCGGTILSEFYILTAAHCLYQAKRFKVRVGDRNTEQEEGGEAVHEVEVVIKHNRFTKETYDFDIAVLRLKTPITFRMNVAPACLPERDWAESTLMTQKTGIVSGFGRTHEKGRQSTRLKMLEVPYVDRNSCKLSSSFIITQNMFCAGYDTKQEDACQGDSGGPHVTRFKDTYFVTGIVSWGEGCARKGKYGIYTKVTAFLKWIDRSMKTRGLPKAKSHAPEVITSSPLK

Coagulation factor IX = Coagulation factor IX (Homo sapiens, UniProt P00740); experiment: Inhibition of human FIXa after 60 secs by spectrophotometry
Chain of Coagulation factor IX (P00740 47-191 limits assumed): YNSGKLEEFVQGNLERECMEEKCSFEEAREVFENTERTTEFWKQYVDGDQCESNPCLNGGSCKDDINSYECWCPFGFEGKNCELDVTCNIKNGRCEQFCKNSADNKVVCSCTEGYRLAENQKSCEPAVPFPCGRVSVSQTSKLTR
Chain of Coagulation factor IX (P00740 227-461 limits assumed): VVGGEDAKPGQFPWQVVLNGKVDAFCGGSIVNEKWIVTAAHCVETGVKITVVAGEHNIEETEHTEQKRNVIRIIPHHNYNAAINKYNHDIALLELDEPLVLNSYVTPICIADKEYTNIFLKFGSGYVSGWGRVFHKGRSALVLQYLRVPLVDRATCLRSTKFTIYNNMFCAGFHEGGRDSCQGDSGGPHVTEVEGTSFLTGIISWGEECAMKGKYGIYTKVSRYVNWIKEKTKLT

[18] = biological target: T4, Coagulation factor VII (Homo sapiens) (UniProt P08709); experiment: Inhibition of human FVIIa at 3.7 mg/ml after 60 secs by spectrophotometry
T4 sequence (whole entry): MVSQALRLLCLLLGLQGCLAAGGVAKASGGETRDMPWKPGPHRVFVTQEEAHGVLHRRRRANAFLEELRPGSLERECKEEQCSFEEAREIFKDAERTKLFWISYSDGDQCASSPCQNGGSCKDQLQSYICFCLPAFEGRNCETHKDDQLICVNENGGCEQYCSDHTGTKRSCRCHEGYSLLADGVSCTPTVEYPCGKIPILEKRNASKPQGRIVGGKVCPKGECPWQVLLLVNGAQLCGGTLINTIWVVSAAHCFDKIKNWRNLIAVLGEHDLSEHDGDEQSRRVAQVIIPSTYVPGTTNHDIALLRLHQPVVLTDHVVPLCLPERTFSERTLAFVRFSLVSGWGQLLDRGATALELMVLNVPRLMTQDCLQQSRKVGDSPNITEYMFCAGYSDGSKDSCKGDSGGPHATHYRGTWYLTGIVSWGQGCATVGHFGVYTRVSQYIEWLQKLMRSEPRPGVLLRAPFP
Procedure, shortened: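 Chromogenic hydrolysis with at least six serial concentrations of the agent and spectrophotometric residual activity. Factor VIIa was 8 nM with 1000 µM Spectrozyme FVIIa plus 40 nM recombinant tissue factor. Bovine chymotrypsin was 500 ng/mL with 240 µM Spectrozyme CTY.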

Prothrombin = Prothrombin (Homo sapiens, UniProt P00734); experiment: Inhibition of human thrombin after 60 secs by spectrophotometry; procedure, shortened: as §3
[19] = biological target: Coagulation factor XI (Homo sapiens) (UniProt P03951); conditions: 3 uM
Bos taurus = species: Bos taurus; experiment: Inhibition of bovine chymotrypsin at 1.8 mg/ml after 60 secs by spectrophotometry
[20] = biological target: Coagulation factor XI (Homo sapiens) (UniProt P03951); experiment: Inhibition of human FXIa assessed as S-2366 hydrolysis at 300 uM after 10 mins by microplate reader analysis
Procedure, shortened: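 Human FXIa (0.765 nM final) preincubated 10 min at 37 °C with inhibitor or solvent reference in pH 7.4 50 mM Tris-HCl, 150 mM NaCl, 0.1% PEG8000, 0.02% Tween80. S-2366 (345 µM) then added, and initial A405 rate read on a microplate reader. Residual activity is expressed relative to the no-inhibitor control. Highest concentration tested was 300 µM.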

Chain of Coagulation factor XI (Homo sapiens) (P03951 19-387 limits assumed): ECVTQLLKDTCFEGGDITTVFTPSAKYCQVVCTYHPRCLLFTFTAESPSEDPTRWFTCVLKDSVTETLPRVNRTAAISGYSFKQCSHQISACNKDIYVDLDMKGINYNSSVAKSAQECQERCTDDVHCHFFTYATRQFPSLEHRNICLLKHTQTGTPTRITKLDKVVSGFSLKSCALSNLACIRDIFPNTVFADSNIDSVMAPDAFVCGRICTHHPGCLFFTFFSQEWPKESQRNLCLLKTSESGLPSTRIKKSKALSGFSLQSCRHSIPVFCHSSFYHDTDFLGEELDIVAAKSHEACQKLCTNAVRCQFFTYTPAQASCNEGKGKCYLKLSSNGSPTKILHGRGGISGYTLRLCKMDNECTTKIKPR
Chain of Coagulation factor XI (Homo sapiens) (P03951 388-625 limits assumed): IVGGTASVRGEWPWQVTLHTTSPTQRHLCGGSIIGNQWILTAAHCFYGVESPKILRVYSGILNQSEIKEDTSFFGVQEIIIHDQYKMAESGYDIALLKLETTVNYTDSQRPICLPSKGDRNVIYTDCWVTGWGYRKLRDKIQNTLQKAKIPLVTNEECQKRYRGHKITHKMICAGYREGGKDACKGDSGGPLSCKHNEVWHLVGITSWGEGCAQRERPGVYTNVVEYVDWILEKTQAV

For `COc1cc([C@H]2Oc3cc([C@H]4Oc5cc(OS(=O)(=O)O)cc(O)c5C(=O)[C@@H]4OS(=O)(=O)O)ccc3O[C@@H]2COS(=O)(=O)O)ccc1OS(=O)(=O)O`, the inhibition [1] was “inactive”.

In the case of `O=C(O)C1Cc2cc(OS(=O)(=O)O)c(OS(=O)(=O)O)cc2CN1C(=O)CCc1cc(OS(=O)(=O)O)ccc1OS(=O)(=O)O` (centres undefined), the inhibition [1] is reported as “inactive”.

With `O=C(OC[C@H]1O[C@@H](OC(=O)c2cc(OS(=O)(=O)[O-])c(O)c(OS(=O)(=O)[O-])c2)[C@H](OC(=O)c2cc(OS(=O)(=O)[O-])c(O)c(OS(=O)(=O)[O-])c2)[C@@H](OC(=O)c2cc(OS(=O)(=O)[O-])c(O)c(OS(=O)(=O)[O-])c2)[C@@H]1OC(=O)c1cc(OS(=O)(=O)[O-])c(O)c(OS(=O)(=O)[O-])c1)c1cc(OS(=O)(=O)[O-])c(O)c(OS(=O)(=O)[O-])c1.[Na+].[Na+].[Na+].[Na+].[Na+].[Na+].[Na+].[Na+].[Na+].[Na+]` [sulfated pentagalloylglucoside] the Ratio (Plasma [2]) was 18, the Activity (Blood [3]) was 15.1 mm and the Activity (Blood [4]) was 43.5 mm. It also gave an Activity (Blood [5]) of 49.8 mm, an Activity (Blood [6]) of 62 mm and an Activity (Blood [7]) of 9.4 degree. It also gave an Activity (Blood [8]) of 30.6 degree, an Activity (Blood [9]) of 51.4 degree and a Time (Blood [10]) of 87.1 min. The Time (Blood [11]) was 37.8 min, the Time (Blood [12]) was 22.8 min and the Time (Blood [13]) was 6.6 min. For the same molecule, the 2aPTT (Plasma [14]) was 96 µg/mL, the 2PT (Plasma [15]) was 298 µg/mL and the inhibition [16] was “inactive”. The Efficacy [17] was 55.7%, the IC50 (Coagulation factor XII) was 131 µM and the IC50 (Coagulation factor X) was 136 µM. The IC50 (Coagulation factor IX) was 582 µM, the inhibition [18] was “inactive” and the IC50 (Prothrombin) was 622 µM. The Efficacy [19] was 100% and the inhibition (Bos taurus) was “inactive”.

`O=C(OC[C@H]1O[C@@H](OC(=O)c2cc(O)c(O)c(O)c2)[C@H](OC(=O)c2cc(O)c(O)c(O)c2)[C@@H](OC(=O)c2cc(O)c(O)c(O)c2)[C@@H]1OC(=O)c1cc(O)c(O)c(O)c1)c1cc(O)c(O)c(O)c1` was tested, and the inhibition [20] was “inactive”.

`O=C(/C=C/c1ccc(OS(=O)(=O)O)c(OS(=O)(=O)O)c1)O[C@@H]1C[C@](O)(C(=O)O)C[C@@H](OS(=O)(=O)O)[C@H]1OS(=O)(=O)O` was tested, and the inhibition [1] was “inactive”.

For `O=C(O)C1Cc2cc(OS(=O)(=O)O)c(OS(=O)(=O)O)cc2CN1C(=O)CCCc1cc(OS(=O)(=O)O)ccc1OS(=O)(=O)O` (centres undefined), the inhibition [1] was “inactive”.

With `O=C(O)C1Cc2c(OS(=O)(=O)O)ccc(OS(=O)(=O)O)c2CN1C(=O)CCCCc1cc(OS(=O)(=O)O)ccc1OS(=O)(=O)O` (centres undefined) the inhibition [1] was “inactive”.

`O=C(CCc1cc(OS(=O)(=O)O)ccc1OS(=O)(=O)O)N1CCc2cc(OS(=O)(=O)O)c(OS(=O)(=O)O)cc2C1` was tested, and the inhibition [1] was “inactive”.

`O=C(O)C1Cc2cc(OS(=O)(=O)O)c(OS(=O)(=O)O)cc2CN1C(=O)CCCCc1cc(OS(=O)(=O)O)ccc1OS(=O)(=O)O` (centres undefined) was tested, and the inhibition [1] was “inactive”.

With `O=C(O)C1Cc2c(OS(=O)(=O)O)ccc(OS(=O)(=O)O)c2CN1C(=O)CCc1cc(OS(=O)(=O)O)ccc1OS(=O)(=O)O` (centres undefined) the inhibition [1] was “inactive”.

For `O=C(CCCc1cc(OS(=O)(=O)O)ccc1OS(=O)(=O)O)N1CCc2c(ccc(OS(=O)(=O)O)c2OS(=O)(=O)O)C1`, the inhibition [1] was “inactive”.

With `O=C(O)C1Cc2c(OS(=O)(=O)O)ccc(OS(=O)(=O)O)c2CN1C(=O)CCCc1cc(OS(=O)(=O)O)ccc1OS(=O)(=O)O` (centres undefined) the inhibition [1] was “inactive”.
